Consider 13 compounds from publication PMC5409837 (Science translational medicine, 2017).

Where two headings read alike, the source gives them in different places.

Series [1] deals with hiPSC-CMs. Briefly: High-throughput hiPSC-CM contractility assessment. In kind it is cell-based, human. To be noted: for alterations in beating rate relative to LD50: commercially-available healthy control hiPSC-CMs, 72 hour treatment.
A further series has as its system hiPSCs. It is filed as cell-based, human.
A short description of series [2]: Clinical cardiotoxicity in patients. It is filed as in vivo, human. The following applies: sunitinib first-line, axitinib second-line treatment.
Series [3] has as its system INSR and IGF1R phosphorylation. Briefly: Human Phospho-RTK Array in hiPSC-CMs: INSR and IGF1R. In kind it is cell-based. The following applies: for INSR and IGF1R phosphorylation: 0-1 μM, 72 hours.
The subject of series [4] is hiPSC-CMs. As to the kind of experiment: Patch clamp electrophysiology. It is filed as cell-based, human. The following applies: two hour treatment; for action potential duration: clinically-relevant concentrations.
The test system of series [5] is hiPSC-CMs. To be noted: for LD50: hiPSC-CMs, 72 hour TKI treatment, PrestoBlue cell viability assay.
Series [6] concerns VEGFR2 and PDGFRα phosphorylation. The following applies: hiPSC-CMs.
Series [7] relates to hiPSC-CMs. As to the kind of experiment: Calcium imaging of hiPSC-CMs. In kind it is cell-based, human. The following applies: 2 hour treatment; for beat rate (calcium imaging) / calcium transient duration: clinically-relevant concentrations. In a few lines: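 hiPSC-CMs (day 30–40 post-differentiation) reseeded on Matrigel-coated chamber slides and exposed to test compound for 2 hours; compound stocks in DMSO at 10 mM. Cells loaded with 5 μM Fluo-4 AM plus 0.02% Pluronic F-127 in Tyrode's solution for 15 min at 37°C, then washed. Spontaneous Ca2+ transients recorded at 37°C by confocal single-cell line scan.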

The subject of a further series is Axl phosphorylation. As to the kind of experiment: Human Phospho-RTK Array in hiPSC-CMs: Axl. In kind it is cell-based. To be noted: 0-1 μM, 72 hours.
Series [8] has as its system hiPSC-CMs.
The conditions of series [9]: patients, cited from earlier work.
The test system of another series is neuropilin 2 (NRP2). Briefly: Microarray gene expression in hiPSC-CMs after TKI treatment. It is filed as cell-based, human. The following applies: 1 μM TKI, 72 hour.
The test system of the next series is hiPSC-CFs. Briefly: TKI cytotoxicity in hiPSC-derived cardiac fibroblasts. It is filed as cell-based.
Another series deals with hiPSC-ECs. As to the kind of experiment: TKI cytotoxicity in hiPSC-derived endothelial cells. In kind it is cell-based.
Series [10] concerns hiPSC-CMs. To be noted: cited from earlier work.
A further series relates to VEGFC. Briefly: RNA-sequencing of hiPSC-CMs treated with sorafenib: VEGFC. In kind it is cell-based, human. To be noted: 5 healthy control hiPSC-CM lines, 1 μM, 72 hours.
A further series concerns zebrafish heart. The following applies: cited from earlier work.
Series [11] concerns hiPSC-CMs. In kind it is cell-based. The following applies: for rescue of ponatinib toxicity (hiPSC-CM viability): co-treatment with ponatinib, 72 hours, CellTiter-Glo. (ATP-based viability assays read luminescence as a measure of living cells.)
A further series deals with Akt protein network. Briefly: Human Phospho-Kinase Antibody Array in hiPSC-CMs after IGF1 or insulin. It is filed as cell-based. The following applies: 12 hour IGF1 or insulin treatment.
The mark [12] stands for this setting: quantitative and qualitative viability assays.

On to `CNC(=O)c1ccccc1Sc1ccc2c(/C=C/c3ccccn3)n[nH]c2c1` [axitinib], for which the contraction irregularities entry in the series with hiPSC-CMs [1] (clinically-relevant concentrations) is “Neither DMSO nor axitinib elicited contraction irregularities”. Moreover, the “toxicity in undifferentiated hiPSCs” value in the series on hiPSCs is “extremely toxic to hiPSCs”. The “clinical cardiotoxicity in the two kidney cancer patients” value in [2] is listed as “no significant clinical cardiotoxicity”. For the same compound, in series [3], the “fold enhancement of INSR/IGF1R phosphorylation” value is reported as “two-fold”; the “INSR and IGF1R phosphorylation” value was “increased INSR and IGF1R phosphorylation”. The action potential duration entry with hiPSC-CMs [4] is on record as “did not alter action potential duration”. Also, in the series on hiPSC-CMs [5], the “difference in cytotoxicity between TKI-receiving patient hiPSC-CMs and healthy control hiPSC-CM lines” value was “did not observe a significant difference in cytotoxicity”; the “relative cytotoxicity among TKIs in hiPSC-CMs” value is given as “the least cytotoxic TKI in hiPSC-CMs”. For the same compound, the “VEGFR2 and PDGFRα phosphorylation” value in series [6] (0-1 μM, 72 hours, sub-cytotoxic concentrations) was “the strongest dual-inhibition”. Further, the “calcium imaging parameters (transient amplitude, transient duration, beating rate)” value with hiPSC-CMs [7] was “did not significantly alter parameters such as calcium transient amplitude, transient duration, or beating rate”.

On to `COc1cc2nccc(Oc3ccc(NC(=O)C4(C(=O)Nc5ccc(F)cc5)CC4)cc3)c2cc1OC` [cabozantinib], for which the Axl phosphorylation result in the series on Axl phosphorylation is on record as “decreased Axl phosphorylation”.

On to `COc1cccc2c1C(=O)c1c(O)c3c(c(O)c1C2=O)C[C@@](O)(C(=O)CO)C[C@@H]3O[C@H]1C[C@H](N)[C@H](O)[C@H](C)O1` [doxorubicin], for which, in the series with hiPSCs, the “toxicity in hiPSCs at 0.1 μM” value is listed as “lethal” and the “toxicity in undifferentiated hiPSCs” value is reported as “substantially enhanced in hiPSCs”. This compound also registered an LD50 in the series with hiPSC-CMs [5] of 0.78 µM. The compound also registered a cardiac safety index in the series with hiPSC-CMs [8] (human, 72 h) of at most 0.10.

In the series with hiPSC-CMs [5], `C#Cc1cccc(Nc2ncnc3cc(OCCOC)c(OCCOC)cc23)c1` [erlotinib] came in with an LD50 of 87.60 µM.

`Cc1ccc(NC(=O)c2ccc(CN3CCN(C)CC3)cc2)cc1Nc1nccc(-c2cccnc2)n1` [imatinib]: the “calcium imaging parameters (transient amplitude, transient duration, beating rate)” value in the series on hiPSC-CMs [7] is listed as “did not significantly alter parameters such as calcium transient amplitude, transient duration, or beating rate”.

Regarding `Cc1cn(-c2cc(NC(=O)c3ccc(C)c(Nc4nccc(-c5cccnc5)n4)c3)cc(C(F)(F)F)c2)cn1` [nilotinib], the “alterations in beating rate relative to LD50” value in the series with hiPSC-CMs [1] is “alterations in hiPSC-CM beating rate and other parameters at doses lower than LD50 cytotoxicity values”. The “clinical QT interval prolongation and arrhythmias” value in series [9] was “cause dangerous QT interval prolongation and arrhythmias clinically”. In the series on hiPSC-CMs [4], the “cellular beating rate (patch clamp)” value is on record as “decreased cellular beating rate” and the action potential duration entry is “significantly prolonged action potential duration”. The same compound registered a cardiac safety index in the series with hiPSC-CMs [8] (human, 72 h) of at most 0.10. Also, in the series with hiPSC-CMs [7], the “beat rate (calcium imaging)” value was “decreased beat rate” and the calcium transient duration result is “prolonged calcium transient duration”.

On to `Cc1ccc(C(=O)Nc2ccc(CN3CCN(C)CC3)c(C(F)(F)F)c2)cc1C#Cc1cnc2cccnn12` [ponatinib], for which the “increase in expression of neuropilin 2” value in the series on neuropilin 2 (NRP2) is listed as “two-fold”. In series [3], the “fold enhancement of INSR/IGF1R phosphorylation” value is “two-fold”; the “INSR and IGF1R phosphorylation” value was “increased INSR and IGF1R phosphorylation”. Further, the “relative cytotoxicity in hiPSC-CFs” value in the series on hiPSC-CFs is reported as “the highest cytotoxicities”. Moreover, in the series on hiPSC-CMs [5], the LD50 is 4.3 µM. In addition, the “cytotoxicity in all eleven healthy control hiPSC-CM lines” value in the series with hiPSC-CMs [5] (setting [12]) was “highly cytotoxic”. Moreover, in the series on hiPSC-ECs, the “relative cytotoxicity in hiPSC-ECs” value is “the most cytotoxic TKIs in hiPSC-ECs”. Also, the “VEGFR2/PDGFR inhibition at nanomolar concentrations” value in series [6] is recorded as “complete VEGFR2/PDGFR inhibition”. Moreover, in the series with hiPSC-CMs [10], the “mitochondrial stress and contraction abnormalities in hiPSC-CMs” value is “induce mitochondrial stress and elicit contraction abnormalities in hiPSC-CMs”.

For `CNC(=O)c1cc(Oc2ccc(NC(=O)Nc3ccc(Cl)c(C(F)(F)F)c3)c(F)c2)ccn1` [regorafenib], the “increase in expression of neuropilin 2” value in the series with neuropilin 2 (NRP2) is on record as “two-fold”. The “relative cytotoxicity in hiPSC-CFs” value with hiPSC-CFs was “the highest cytotoxicities”. Also, in the series with hiPSC-CMs [5], the LD50 was 7.1 µM. For the same compound, the “cytotoxicity in all eleven healthy control hiPSC-CM lines” value in the series with hiPSC-CMs [5] (setting [12]) was “highly cytotoxic”. Also, the cardiac safety index result in the series with hiPSC-CMs [8] (value from 0-1, 0.10 = threshold for highly cardiotoxic compounds) is listed as “below 0.10”. Further, in the series on hiPSC-ECs, the “relative cytotoxicity in hiPSC-ECs” value is recorded as “the most cytotoxic TKIs in hiPSC-ECs”. In addition, in series [6], the “VEGFR2/PDGFR inhibition at nanomolar concentrations” value was “complete VEGFR2/PDGFR inhibition”.

As to `CNC(=O)c1cc(Oc2ccc(NC(=O)Nc3ccc(Cl)c(C(F)(F)F)c3)cc2)ccn1` [sorafenib], the “increase in expression of neuropilin 2” value with neuropilin 2 (NRP2) is “two-fold”. The VEGFC expression result in the series with VEGFC is “increased expression”. Further, in series [9] (ref Table S2, 20), the clinical cardiotoxicity result was “causes ventricular dysfunction and heart failure clinically”. The “cardiotoxicity in zebrafish heart” value in the series on zebrafish heart is “induces cardiomyocyte death and contractility defects in the zebrafish heart”. Besides, in the series on hiPSC-CMs [5], the “cytotoxicity in all eleven healthy control hiPSC-CM lines” value is reported as “highly cytotoxic” and the LD50 came to 3.4 µM.

For `CCN(CC)CCNC(=O)c1c(C)[nH]c(/C=C2\C(=O)Nc3ccc(F)cc32)c1C` [sunitinib], the “clinical cardiotoxicity in the two kidney cancer patients” value in series [2] was “no significant clinical cardiotoxicity”. Moreover, in the series on hiPSC-CMs [5], the “difference in cytotoxicity between TKI-receiving patient hiPSC-CMs and healthy control hiPSC-CM lines” value is “did not observe a significant difference in cytotoxicity”.

As for `COc1cc2c(Nc3ccc(Br)cc3F)ncnc2cc1OCC1CCN(C)CC1` [vandetanib], in the series on hiPSC-CMs [1], the “alterations in beating rate relative to LD50” value was “alterations in hiPSC-CM beating rate and other parameters at doses lower than LD50 cytotoxicity values”. For the same compound, the “clinical QT interval prolongation and arrhythmias” value in [9] is “cause dangerous QT interval prolongation and arrhythmias clinically”. In the series with hiPSC-CMs [4], the “cellular beating rate (patch clamp)” value is reported as “decreased cellular beating rate” and the action potential duration result was “significantly prolonged action potential duration”. Moreover, in the series on hiPSC-CMs [7], the “beat rate (calcium imaging)” value is given as “decreased beat rate” and the calcium transient duration entry is listed as “prolonged calcium transient duration”.

Turning to IGF1, the figures for the “rescue of ponatinib toxicity (hiPSC-CM viability)” value in the series on hiPSC-CMs [11] and in the series with hiPSC-CMs [11] (listed as IGF) were “cardioprotective effect” and “significantly rescued ponatinib toxicity”, respectively. Besides, in the series with Akt protein network, the “phosphorylation of Akt protein network” value is given as “enhanced phosphorylation of the anti-apoptotic Akt protein network”.

Take insulin: in the series on hiPSC-CMs [11] (co-treatment with doxorubicin), the “rescue of doxorubicin cytotoxicity in hiPSC-CMs” value was “rescued hiPSC-CMs from doxorubicin cytotoxicity”. Moreover, in the series on Akt protein network, the “phosphorylation of Akt protein network” value was “enhanced phosphorylation of the anti-apoptotic Akt protein network”.
